# Experimental data: the M2OR odorant receptor database
# Target: T1, UniProt L7MU75
# T1 sequence (whole entry): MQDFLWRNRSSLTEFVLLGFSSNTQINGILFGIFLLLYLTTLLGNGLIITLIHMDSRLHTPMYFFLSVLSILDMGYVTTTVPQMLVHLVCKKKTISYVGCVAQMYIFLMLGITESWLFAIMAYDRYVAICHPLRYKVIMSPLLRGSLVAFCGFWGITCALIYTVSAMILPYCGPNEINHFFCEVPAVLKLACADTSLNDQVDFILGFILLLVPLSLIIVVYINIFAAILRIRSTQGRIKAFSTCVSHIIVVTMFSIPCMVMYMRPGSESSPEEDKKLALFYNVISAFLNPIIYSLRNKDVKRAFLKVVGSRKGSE
# Conditions: stereoisomer not certain
# How it was run: (§1)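 Each entry records the cell line, G-protein, co-transfected protein and tags used. Methods varied with the source, often transient luciferase assays in mammalian cell lines. A receptor–molecule pair is called responsive (active) if the original authors judged its signal statistically different from baseline and non-responsive (inactive) otherwise.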
row,Compound,odorant receptor agonist call
1,CCC(=O)O,inactive
2,CC(=O)OCC=C(C)C,inactive
3,CCCCCCCCO,inactive
4,CCCCCCCCCCO,inactive
5,CCCCCCC(=O)[O-].[H+],inactive
6,CCCCCO,inactive
7,CCC(C(=O)O)c1ccccc1 (configuration not stated),inactive
8,CCCCCCCCC(=O)O,inactive
9,CCCO,inactive
10,CCCC(C)=O,inactive
11,O=C(OCc1ccccc1)c1ccccc1O,inactive
12,C=C(C)C1CCC(C)C(=O)C1 (configuration not stated),inactive
13,CCCCCCO,inactive
14,CC(C)=CCCC(C)CCO (configuration not stated),inactive

# Target: T2, UniProt L7N0P5
# T2 sequence (whole entry): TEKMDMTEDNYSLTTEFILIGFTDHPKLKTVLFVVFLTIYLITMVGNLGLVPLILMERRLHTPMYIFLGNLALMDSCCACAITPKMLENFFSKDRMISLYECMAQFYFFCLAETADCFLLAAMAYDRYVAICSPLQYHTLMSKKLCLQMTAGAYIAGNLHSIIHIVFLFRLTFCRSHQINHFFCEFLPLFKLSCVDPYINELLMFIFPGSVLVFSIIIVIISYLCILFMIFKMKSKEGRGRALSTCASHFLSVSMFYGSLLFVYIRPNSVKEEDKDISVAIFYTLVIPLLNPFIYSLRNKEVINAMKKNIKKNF
# Conditions: stereoisomer not certain
# How it was run: as §1
row,Compound,odorant receptor agonist call
1,CC1CCc2nccnc21 (configuration not stated),active
2,CCc1cnc(C)c(C)n1,inactive
3,CC(=O)c1cnccn1,active
4,CCc1nccnc1OC,active
5,Cc1cnccn1,active
6,CCc1nccnc1C,active
7,COC1=C(C)OC(C)C1=O (configuration not stated),inactive
8,COc1nccnc1CC(C)C,active
9,CC1=NC(C)C(C)S1 (configuration not stated),active
10,C=Cc1cnccn1,active
11,Cc1cnc(C)c(C)n1,active
12,CCc1nccnc1C(C)=O,active
13,Cc1cnc(C)cn1,active
14,Cc1cncc(C)n1,active
15,CC(=O)c1nccnc1C,active

# Target: T3, UniProt L7N210
# T3 sequence (whole entry): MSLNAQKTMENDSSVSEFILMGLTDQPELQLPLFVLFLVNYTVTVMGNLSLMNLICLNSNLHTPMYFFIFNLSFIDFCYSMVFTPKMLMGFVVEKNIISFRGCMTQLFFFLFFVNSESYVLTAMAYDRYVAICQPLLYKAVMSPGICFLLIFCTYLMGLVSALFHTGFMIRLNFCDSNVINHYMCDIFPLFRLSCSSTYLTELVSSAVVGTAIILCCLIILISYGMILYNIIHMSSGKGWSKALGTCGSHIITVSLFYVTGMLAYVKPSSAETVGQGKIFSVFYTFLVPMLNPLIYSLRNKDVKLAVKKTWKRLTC
# Conditions: stereoisomer not certain
# How it was run: as §1
row,Compound,odorant receptor agonist call
1,CCC(=O)O,inactive
2,CC(=O)OCC=C(C)C,inactive
3,O=C1Cc2ccccc2O1,inactive
4,O=C1CCOc2ccccc21,active
5,CCCCCCCCO,inactive
6,CCCCCCCC(=O)[O-].[H+],inactive
7,CCCCCCCCCCO,inactive
8,CCCCCCC(=O)[O-].[H+],inactive
9,CCCCCO,inactive
10,CCC(C(=O)O)c1ccccc1 (configuration not stated),inactive
11,CCCCCCCCC(=O)O,inactive
12,CCCO,inactive
13,CCCC(C)=O,inactive
14,O=C(OCc1ccccc1)c1ccccc1O,inactive
15,C=C(C)C1CCC(C)C(=O)C1 (configuration not stated),inactive
16,CCCCCCO,inactive
17,CC(C)=CCCC(C)CCO (configuration not stated),inactive
18,CCCCOC(=O)C(C)OC(=O)CCC (configuration not stated),inactive

# Target: T4, UniProt Q3KPB0
# T4 sequence (whole entry): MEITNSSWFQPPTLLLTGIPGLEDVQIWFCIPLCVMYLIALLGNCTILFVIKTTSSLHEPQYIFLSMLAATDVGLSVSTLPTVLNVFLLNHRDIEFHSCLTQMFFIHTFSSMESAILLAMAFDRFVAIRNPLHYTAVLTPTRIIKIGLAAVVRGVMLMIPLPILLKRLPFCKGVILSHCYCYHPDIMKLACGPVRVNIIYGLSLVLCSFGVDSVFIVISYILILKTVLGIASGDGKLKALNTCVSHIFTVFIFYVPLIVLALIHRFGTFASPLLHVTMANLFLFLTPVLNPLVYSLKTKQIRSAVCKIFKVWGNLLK
# Conditions: stereoisomer not certain
# How it was run: as §1
row,Compound,odorant receptor agonist call
1,CCC(=O)O,inactive
2,CC(=O)OCC=C(C)C,inactive
3,O=C1Cc2ccccc2O1,inactive
4,O=C1CCOc2ccccc21,inactive
5,CCCCCCCCO,inactive
6,CCCCCCCCCCO,inactive
7,CCCCCCCCC(=O)O,inactive
8,C=C(C)C1CCC(C)C(=O)C1 (configuration not stated),inactive
9,CCCCCCO,inactive
10,CC(C)=CCCC(C)CCO (configuration not stated),inactive
